Measurements as given in publication PMC5318329 (Drugs in R&D, 2016).

Legend:
[1] = assay type: in vivo, human
How it was run: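 Non-head-injury trauma patients randomised within 24–26 h of injury; daily IV infusion over 4 h or 24 h for 3 days. Plasma sampled pre-dose and serially after the first and third doses. Protein precipitation, then HPLC–MS/MS (LLOQ 0.1 ng/mL, ULOQ 100 ng/mL); NQ set missing, outliers excluded. NONMEM mixed-effects three-compartment model with first-order elimination; BMI power covariate centred at 27.4 kg/m2.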

[2] = assay type: in vivo, human; details: intravenous infusion up to 10 mg, 3 consecutive days
C-reactive protein (CRP) = details: later time points (e.g. 72 h post dose), all dilmapimod dose levels; cited from earlier work
IL-6 = details: cited from earlier work
[3] = final three-compartment population PK model, IV infusion
[4] = power model, covariate centred to population mean 27.4 kg/m^2

Q: Which “Dose proportionality of plasma concentration” value ([1]; IV infusion 3, 7.5 mg over 4 h, 7.5, 10 mg over 24 h) does the source give for Cc1cc(F)ccc1-c1nc(NC(CO)CO)nc2c1ccc(=O)n2-c1c(F)cccc1F [Dilmapimod] here?
A: The value was “increased approximately proportionally to the increase in dose”.

Q: What about the Terminal half-life ([1]; calculated based on typical value of CL, Vc, V2, V3, Q1 and Q2) of the same compound?
A: The Terminal half-life was 16 h.

Q: What about the “Q1 (inter-compartmental clearance), typical value” [1, 3] of the same compound?
A: The value was 28.2 L/h.

Q: And the “Q2 (inter-compartmental clearance), typical value” [1, 3]?
A: The value was 5.7 L/h.

Q: What about the “V2 (volume of distribution of peripheral compartment), typical value” [1, 3] of the same compound?
A: Its value is 35.9 L.

Q: What about the “V3 (volume of distribution of peripheral compartment), typical value” [1, 3] of the same compound?
A: The value was 115.6 L.

Q: What about the “Vc (volume of distribution of the central compartment), typical value” [1, 3] of the same compound?
A: The value was 8.1 L.

Q: What about the “Clearance lower than in typical patient” value ([1]; patients with BMI of 23 kg/m^2 (mean - SD) vs typical patient (27.4 kg/m^2)) of the same compound?
A: Its value is “about 21%”.

Q: And the “Clearance higher than in typical patient” value ([1]; patients with BMI of 32 kg/m^2 (mean + SD) vs typical patient (27.4 kg/m^2))?
A: The value was about 23%.

Q: And the “BMI covariate on CL (power model exponent)” value [1, 4]?
A: The value was 1.36.

Q: What about the “BMI covariate on Q2 (power model exponent)” value [1, 4] of the same compound?
A: Its value is 2.42.

Q: What about the “Vss (steady-state volume of distribution) = Vc + V2 + V3” value ([1]; sum of Vc, V2 and V3 of the final population PK model) of the same compound?
A: The value was 160 L.

Q: What about the Tolerability [2] of the same compound?
A: The Tolerability was “generally well tolerated”.

Q: What about the “CRP levels relative to placebo (exploratory analyses)” value (C-reactive protein (CRP)) of the same compound?
A: Its value is “trend of lower levels of CRP”.

Q: And the “IL-6 levels relative to placebo (exploratory analyses)” value (IL-6; 24 h post dose, all dilmapimod dose levels)?
A: The value was “trend of lower levels of IL-6”.

Q: And the “Ratios of IL-6 relative to placebo” value (IL-6; continuous infusion of 10 mg/24 h, up to 72 h post dose)?
A: The value was “below 1”.

Q: What about the “Overall effect of dilmapimod on IL-6 levels in PK/PD modelling” value (IL-6; similar PK/PD modelling approach on IL-6 data) of the same compound?
A: Its value is “not revealed”.
